Experimental findings from ChEMBL document CHEMBL4513216, “Probing the Open Global Health Chemical Diversity Library for Multistage-Active Starting Points for Next-Generation Antimalarials” (ACS Infect Dis, 2020) are described below.

This data set is described as follows: Toxicity liver stage against HepG2, at 10uM. Type of data set: cell-based. Further details: test concentration 10 uM, cell line HepG2-A16-CD81EGFP. To be noted: human, HepG2-A16-CD81EGFP cells; read-out: INHIBITION
In outline: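 Uninfected HepG2-A16-CD81EGFP cells, 3 × 10^3 per well, 1536-well, plated on prespotted compound at 10 μM final, parasite-free screening media added to match infected plates; puromycin 10 μM positive, DMSO 0.5% negative; run in parallel with 48 h PbLuc assay at 37 °C, 5% CO2; viability by CellTiter-Glo luminescence, normalized to controls.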
Take `COCCO[C@H]1COCCN(Cc2ccc(OC)cc2)C1`: the cytotoxicity at 10 µM amounted to 9.71%.

Take `CC(C)NC(=O)CN1CCCNCC1`: the cytotoxicity at 10 µM is -0.616%.

With `Cc1ccc(C(=O)Nc2nnc(C3CC3)s2)c(-n2cnnn2)c1C`, the cytotoxicity at 10 µM worked out at 12.3%.

As to `O=C(CSC1=NS(=O)(=O)c2cc(F)ccc2N1)Nc1ccc(Cl)cc1`, the cytotoxicity at 10 µM was 8.93%.

On to `COC1(CNC(=O)CCCc2ccccc2)CCSC1` (stereo unspecified), for which the cytotoxicity at 10 µM came out at 4.68%.

`O=C(NCCn1nc(-n2cncn2)ccc1=O)c1ccccc1Br`: the cytotoxicity at 10 µM was -2.02%.

For the compound `Cc1cccc(CN2CCC3(CCC(C(=O)N(C)C)O3)CC2)n1` (stereo unspecified), the cytotoxicity at 10 µM came out at 3.14%.

In the case of `COc1cc(OC)cc(C2SCC(=O)Nc3ccsc32)c1` (stereo unspecified), the cytotoxicity at 10 µM was -1.16%.

In the case of `CCOC(=O)c1s/c(=N\C(=O)COc2cnc(C)cc2O)[nH]c1C`, the cytotoxicity at 10 µM came to 5.56%.

As for `COc1ccc(C)cc1-c1[nH]c2ccccc2c1C(=O)O`, the cytotoxicity at 10 µM is 0.806%.

In the case of `COCCn1ccc(=O)c(OCC(=O)Nc2cccc(C(C)=O)c2)c1C`, the cytotoxicity at 10 µM turned out to be 4.31%.

With `COc1cc(C2CC(=O)Oc3cc(C)[nH]c(=O)c32)ccc1OC(F)F` (stereo unspecified), the cytotoxicity at 10 µM amounted to 7.34%.

As for `CNc1nc2c(s1)C(c1c(F)cccc1Cl)CC(=O)N2` (stereo unspecified), the cytotoxicity at 10 µM was -14.7%.

Take `CC(C)(C)C(=O)N1CCCC1c1cc(CO)[nH]n1` (stereo unspecified): the cytotoxicity at 10 µM was determined as 1.61%.

`CCS(=O)(=O)N1C[C@@H](c2cc(O)nc(C)n2)[C@H](c2ccccc2F)C1`: the cytotoxicity at 10 µM was 7.17%.

Regarding `CC(=O)N1CCC1c1cc(N2CC(O)C2)nc(C)n1` (stereo unspecified), the cytotoxicity at 10 µM stood at 5.76%.

As for `Cn1cc(C(=O)N2CCCC(Cc3cncc4ccccc34)C2)cn1` (stereo unspecified), the cytotoxicity at 10 µM was -13.2%.

`O=C(O)COCC(=O)NC1CC2(CCCCC2)Oc2ccccc21` (stereo unspecified): the cytotoxicity at 10 µM was -28.5%.

Regarding `CNC(=O)C1(c2cnccn2)CCCN1C(=O)c1ccc(F)cc1` (stereo unspecified), the cytotoxicity at 10 µM was found to be 0.918%.

In the case of `CC(C)(C)c1nnc(NCc2ccc(F)cc2)o1`, the cytotoxicity at 10 µM amounted to 6.88%.

For the compound `CCn1cnnc1CNC(=O)NCC(O)c1ccc(OC)cc1` (stereo unspecified), the cytotoxicity at 10 µM worked out at 5.66%.

With `COC(=O)c1ccc(S(=O)(=O)N2CCCn3ncnc32)s1`, the cytotoxicity at 10 µM stood at 19.8%.

Take `Cc1cc(C2CCCN(C(=O)COc3cccc(F)c3)C2)n[nH]1` (stereo unspecified): the cytotoxicity at 10 µM came to 5.95%.

`NC(=O)C1CCN(C(=O)CSC2CCCc3ccccc32)CC1` (stereo unspecified): the cytotoxicity at 10 µM is 1.4%.

With `CC(CS(C)(=O)=O)N(C(=O)Nc1cc(F)ccc1Cl)C1CC1` (stereo unspecified), the cytotoxicity at 10 µM was -4.15%.

For `CCOc1cncc(N2CCN(c3ccccc3F)CC2)n1`, the cytotoxicity at 10 µM is -0.0195%.

For `COc1ccc(S(=O)(=O)NCCC(=O)NCc2ccoc2)cc1OC`, the cytotoxicity at 10 µM was 10.8%.

Consider `Cc1ccc(C2COCCN2C(=O)c2ccsc2)o1` (stereo unspecified), for which the cytotoxicity at 10 µM was -2.55%.

Consider `CC(C)CN1CCN(C(=O)c2cc(=O)c3ccccc3[nH]2)CC1`, for which the cytotoxicity at 10 µM is -4.92%.

`CC(NC(=O)Cn1cc(C(N)=O)c(-c2ccccc2)n1)C1CC1` (stereo unspecified): the cytotoxicity at 10 µM is -7.9%.

Regarding `Cc1cc(OC(F)F)c(C(=O)N2CC[C@H](O)C2)s1`, the cytotoxicity at 10 µM came to 9.67%.

In the case of `Cc1cc(Br)ccc1C(=O)Nc1c(C(N)=O)n[nH]c1C`, the cytotoxicity at 10 µM was -2.58%.

As for `Cc1nc2c(s1)C(N(C)C(=O)NCCCC(C)(C)CO)CCC2` (stereo unspecified), the cytotoxicity at 10 µM is -3.43%.

For the compound `O=C(CCOCC(F)(F)F)NS(=O)(=O)c1cccnc1`, the cytotoxicity at 10 µM came to 0.946%.

In the case of `COCCN1CCC(CNC(=O)C2(S(C)(=O)=O)CCCC2)CC1`, the cytotoxicity at 10 µM was -9.61%.

Turning to `CC(C)(C)C(=O)NS(=O)(=O)c1ccc(C#N)c(C(F)(F)F)c1`, the cytotoxicity at 10 µM stood at 1.38%.

With `CCCc1nc(C[S+]([O-])Cc2cn3cccc(C)c3n2)no1` (stereo unspecified), the cytotoxicity at 10 µM is 2.48%.

As for `CCS(=O)(=O)N1CCc2c(cccc2NC(=O)NCCOC)C1`, the cytotoxicity at 10 µM is 2.17%.

Consider `O=C1[C@H]2CN(S(=O)(=O)C3CC3)C[C@H]2CN1CC1CC1`, for which the cytotoxicity at 10 µM is 1.8%.

As for `CCC[C@@H]1CN(S(=O)(=O)c2ccc3[nH]c(=O)[nH]c3c2)C[C@H]1NC(C)=O`, the cytotoxicity at 10 µM is -7.19%.

As for `Cc1cc2ccccc2n1CCC(=O)NCCN(C)S(C)(=O)=O`, the cytotoxicity at 10 µM turned out to be 5.56%.

Consider `Cc1cc2c(=O)n(CCOCCO)cnc2s1`, for which the cytotoxicity at 10 µM was 8.72%.

Take `Cc1nc(-c2cccc(N3CCC(NC4CCSC4)CC3)c2)cs1` (stereo unspecified): the cytotoxicity at 10 µM worked out at 2.86%.

For `COc1ccc(-c2cccc(-c3ccn(CC4COCCO4)n3)c2)nn1` (stereo unspecified), the cytotoxicity at 10 µM was -7.78%.

Turning to `CCCC(=O)N1CCC(N2CC[C@@](O)(CCOC)[C@H](C)C2)CC1`, the cytotoxicity at 10 µM was -3.58%.

On to `OCCN(Cc1ccccc1)Cc1ccsc1`, for which the cytotoxicity at 10 µM was 4.7%.

On to `CCn1c(Cn2cncn2)nnc1C1CCN(Cc2ccccn2)CC1`, for which the cytotoxicity at 10 µM was 9.78%.

Regarding `CN(C)Cc1nnc(C(=O)N(C)Cc2ccc(C(F)(F)F)cc2)o1`, the cytotoxicity at 10 µM is -6.72%.

As to `CC(CN1CC[C@@H]2CCCC[C@@H]2C1)n1cnc2ccccc21` (stereo partly specified), the cytotoxicity at 10 µM amounted to 7.16%.

Regarding `CCOC(=O)N1CCN(C(=O)C(C)n2ccnc2C(C)C)CC1` (stereo unspecified), the cytotoxicity at 10 µM was -9.28%.

For the compound `CCCc1cncnc1N1CCC2(CCC(=O)N(C3CCCC3)C2)CC1`, the cytotoxicity at 10 µM was 2.61%.

Turning to `CCOCC(O)CN1CCN(C(=O)c2cc(F)cc(F)c2)CC1` (stereo unspecified), the cytotoxicity at 10 µM turned out to be 8.1%.

For `CC(C)NC(=O)NCc1ccc(C(=O)NC(C)Cn2cccn2)cc1` (stereo unspecified), the cytotoxicity at 10 µM was -1.46%.

As to `O=C(CCn1cncn1)NCC(c1ccco1)N1CCCCC1` (stereo unspecified), the cytotoxicity at 10 µM is -2.97%.

On to `O=C(c1cc(F)ccc1F)C1CCN(C(=O)c2cnccn2)CC1`, for which the cytotoxicity at 10 µM was -27.2%.

Take `CNc1cc2c(nn1)CCN(C(=O)c1coc(Br)c1)C2`: the cytotoxicity at 10 µM is -13.6%.

As for `COc1c(CNCC(O)c2ccccc2)c(C(C)C)nn1C` (stereo unspecified), the cytotoxicity at 10 µM was -16.5%.

In the case of `Cc1cc(NC(=O)CN2CCn3c(nnc3C3CC3)C2)no1`, the cytotoxicity at 10 µM is -7.32%.

For `Cc1n[nH]c(=O)c2c(NC(=O)CN3CCC(C)CC3)oc(C)c12`, the cytotoxicity at 10 µM was -1.5%.

`Cc1ccc(CN2CCC3(CC2)NC(=O)CC3c2ccccc2)s1` (stereo unspecified): the cytotoxicity at 10 µM was -1.39%.

Turning to `CC(=O)N1CCN(Cc2ccc(C)o2)CC2(CC(=O)N(C)C2)C1` (stereo unspecified), the cytotoxicity at 10 µM is -2.01%.

Take `CN1CCc2c(C#N)c(NCCCN3CCOCC3)n3cnnc3c2C1`: the cytotoxicity at 10 µM was -7.14%.

`O=C1[C@H]2CN(Cc3ccoc3)C[C@H]2CN1CCN1CCCC1`: the cytotoxicity at 10 µM is 1.05%.

Turning to `Cc1ccc(CN2CCc3nnc(CN4CCCC4=O)n3CC2)o1`, the cytotoxicity at 10 µM was -4.28%.

For the compound `CC(C)CN1CC[C@@H]2[C@@H]1CCN2C(=O)N(C)C`, the cytotoxicity at 10 µM was -0.88%.

Take `CC1c2ncc(CNC(=O)C3CC3)n2CCN1CC1CCC1` (stereo unspecified): the cytotoxicity at 10 µM is -3.15%.

As for `Cc1ccc(N2CC[C@H]3O[C@@H](C(=O)N4CCCCO4)CC[C@H]32)nn1`, the cytotoxicity at 10 µM came to 5.37%.

On to `CCS(=O)(=O)N1CCc2onc(COc3ccccn3)c2C1`, for which the cytotoxicity at 10 µM was -4.72%.

`O=C(NCCn1nc(C2CCNC2)c2cccnc21)c1ccccn1` (stereo unspecified): the cytotoxicity at 10 µM is -25.7%.

As for `COc1ccc(-n2cc3[nH]c(=O)[nH]n3c2=O)cc1`, the cytotoxicity at 10 µM is -0.106%.

With `Cn1cc(C(=O)N2C[C@H]3CC(Oc4ccccc4)C[C@H]3C2)cn1` (stereo partly specified), the cytotoxicity at 10 µM worked out at 3.6%.
